Assay [1] has as its target T1, P450BM3 variant V-H10 (Priestia megaterium, UniProt P14779, A181T/A185V/A198V/A291V/E253G/F206C/F88A/H237Q/L354V/P143S/R256S/S227R/T176I/V79N).
T1 sequence (P14779 1-1049 V79N/F88A/P143S/T176I/A181T/A185V/A198V/F206C/S227R/H237Q/E253G/R256S/A291V/L354V): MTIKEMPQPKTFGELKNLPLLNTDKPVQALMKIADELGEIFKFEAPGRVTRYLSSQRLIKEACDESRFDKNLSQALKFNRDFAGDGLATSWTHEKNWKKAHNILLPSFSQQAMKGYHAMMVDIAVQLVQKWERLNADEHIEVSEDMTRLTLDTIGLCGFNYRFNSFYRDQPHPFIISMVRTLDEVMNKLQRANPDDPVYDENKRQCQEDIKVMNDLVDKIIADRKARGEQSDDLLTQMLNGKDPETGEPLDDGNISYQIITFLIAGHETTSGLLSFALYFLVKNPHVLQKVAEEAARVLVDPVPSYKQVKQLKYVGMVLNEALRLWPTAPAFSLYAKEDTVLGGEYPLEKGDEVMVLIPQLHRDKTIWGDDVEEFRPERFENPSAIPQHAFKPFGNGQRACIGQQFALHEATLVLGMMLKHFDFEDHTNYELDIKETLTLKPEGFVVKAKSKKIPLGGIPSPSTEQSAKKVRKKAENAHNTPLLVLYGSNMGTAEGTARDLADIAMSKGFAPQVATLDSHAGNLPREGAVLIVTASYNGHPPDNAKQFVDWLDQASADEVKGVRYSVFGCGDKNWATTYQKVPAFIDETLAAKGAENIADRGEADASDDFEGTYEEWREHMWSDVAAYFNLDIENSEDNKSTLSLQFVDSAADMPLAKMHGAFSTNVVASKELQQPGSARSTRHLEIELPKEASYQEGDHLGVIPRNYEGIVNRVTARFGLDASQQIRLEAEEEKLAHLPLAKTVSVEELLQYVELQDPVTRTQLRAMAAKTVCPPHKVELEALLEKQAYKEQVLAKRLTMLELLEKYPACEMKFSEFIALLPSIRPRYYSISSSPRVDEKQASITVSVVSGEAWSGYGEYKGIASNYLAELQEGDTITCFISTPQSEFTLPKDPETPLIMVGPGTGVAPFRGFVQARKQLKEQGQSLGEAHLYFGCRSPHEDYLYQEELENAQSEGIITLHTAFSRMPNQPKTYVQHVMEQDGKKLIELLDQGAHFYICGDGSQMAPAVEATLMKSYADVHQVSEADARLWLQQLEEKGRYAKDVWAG
Put plainly: Heme spin shift binding of MCL to P450 variant V-H10. Also on record: species or system Bacillus megaterium. The method, boiled down: (§1)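 Purified P450 (3 μM) in 50 mM potassium phosphate, pH 8.0, titrated with test compound (5–2000 μM) from a 50 mM ethanol stock. A difference spectrum (350–500 nm) was taken at each step. Absorbance change at 390/420 nm (high/low spin) was plotted against concentration, with KD from a nonlinear 1:1 binding fit. At least triplicate, room temperature.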

Assay [2] relates to AML02 primary AML specimen. Put plainly: Cell viability of primary AML specimen AML02. The class given is cell-based. Particulars: Homo sapiens, read-out: AML02 LC50. The method in brief: (§2)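 Primary AML samples came from consenting donors. Live mononuclear cells were isolated on a Ficoll-Paque density gradient and cryopreserved, with 40–70% viability after thawing. Cells were kept at 37 °C, humidified, 5% CO2.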

In assay [3] the test system is AML01 primary AML specimen. The experiment in a line: Cell viability of primary AML specimen AML01. Type of assay: cell-based. Particulars: Homo sapiens, AML01, read-out: AML01 LC50. The method, boiled down: as §2
For assay [4], the system named is heme oxygenase 1 (HO-1). Put plainly: Induction of heme oxygenase 1 in primary AML specimens. The class given is cell-based, human. Particulars: compared to vehicle-only control.
In assay [5] the test system is primary AML specimens derived from patients with relapsed AML. The experiment in a line: Activity against the four primary AML specimens. Particulars: Homo sapiens, read-out: LC50 across the four primary AML specimens. Type of assay: cell-based.
For assay [6], the system named is AML03 primary AML specimen. Put plainly: Cell viability of primary AML specimen AML03. The class given is cell-based. Conditions: Homo sapiens, read-out: AML03 LC50. The method, boiled down:
as §2

For assay [7], the system named is AML cells and LSCs. Particulars: MCL vs PTL; cited from earlier work.
For assay [8], the target named is T2, P450BM3 variant V-F10 (Priestia megaterium, UniProt P14779, A181T/A185V/A198V/A291V/E253G/F206C/F82V/F88A/H237Q/L354V/P143S/R256S/S227R/T176I/V79F).
T2 sequence (P14779 1-1049 V79F/F82V/F88A/P143S/T176I/A181T/A185V/A198V/F206C/S227R/H237Q/E253G/R256S/A291V/L354V): T1 sequence (P14779 1-1049 V79N/F88A/P143S/T176I/A181T/A185V/A198V/F206C/S227R/H237Q/E253G/R256S/A291V/L354V) with N79F, F82V
The experiment in a line: Heme spin shift binding of MCL to P450 variant V-F10. More on the design: species or system Bacillus megaterium. The method, boiled down: as §1

We go through one molecule from publication PMC8161485 (ACS Central Science, 2021).

Residue numbers refer to the chain shown, from its start.

As for `C=C1C(=O)O[C@H]2[C@H]1CCC(C)=C1CC[C@@](C)(O)[C@@H]12` [MCL, micheliolide], the Kd in assay [1] is 590 ± 90 µM; in assay [8], 88 ± 18 µM. Further, the CC50 in assay [2] was 20.3 µM; in assay [3], 18.8 µM; in assay [5], 19 to 22 µM; in assay [6], 15.7 µM. Also, the “induction of heme oxygenase 1 (HO-1)” value in assay [4] is recorded as “Dose-dependent induction”. Besides, in assay [7], the “LC50 in vitro relative to PTL (fold higher)” value is reported as roughly 3 fold.
